Screens (PubChem)
This is a sample that favours compounds with a hit; in the whole collection about 3.7% have one here.
KCNQ1 pot – potentiates or activates the human KCNQ1 potassium channel | P51787 | CHO-K1 KCNQ1, thallium flux FluxOR fluorescence; active compounds read high | B-score at 10 µM | 310,000 compounds, 0.35% hits;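 active means fluorescence ratio B-score, a plate-corrected score, at least three library SD, with initial intensity B-score within 5 SD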
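Assay system: stable KCNQ1 CHO-K1 line; medium: assay buffer, equal DMSO in all wells; timing: 90 min dye loading and 20 min compound exposure, both at room temperature; technique: kinetic FluxOR thallium fluorescence, 10-s 1-Hz baseline, 110-s post-stimulus read; read-out basis: B score of baseline-normalized fluorescence ratio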
Kir21 block – inhibitors of mouse Kir2.1 inward-rectifier potassium channel; P35561; HEK293-Kir2.1, FluxOR thallium flux fluorescence; active compounds read low; B-score at 10 µM; 310,000 compounds, 0.85% hits; AID 1672;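 active means fluorescence ratio B-score at or below minus 3 SD of library scores, with starting-brightness B-score within 2 SD, cut at about -4.2 in these data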;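 further: channel flux triggered by added potassium and thallium sulfate stimulus; B-score of peak minus minimum fluorescence over baseline after thallium stimulus; more negative B-score means stronger Kir2.1 block with less thallium influx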
hERG protect – shields human hERG channel from block by proarrhythmic agents | Q12809 | CHO-hERG, FluxOR thallium flux, dofetilide IC70 present | activation (rescue from dofetilide block), less the hit threshold, % at 10 µM | 310,000 compounds, 0.51% hits;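 active means activation above the mean of controls blocked by dofetilide plus 5 SD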;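 further: thallium influx through hERG after potassium depolarization seen as dye fluorescence rise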
KCNK9 block – blocks the human KCNK9 two-pore domain potassium channel. Q9NPC2. HEK293 KCNK9, FluxOR thallium flux fluorescence; active compounds read low. B-score at 10 µM. 310,000 compounds, 1.2% hits. AID 488922;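 active means ratio B-score over 3 SD below the library mean, with starting fluorescence within 5 SD of its mean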;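 further: negative B-score means less thallium flux so channel inhibition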
KCNQ1 inh – inhibitors of human KCNQ1 potassium channel; P51787; CHO-K1 KCNQ1, FluxOR thallium flux fluorescence; active compounds read high; B-score at 10 µM; 310,000 compounds, 1.3% hits; AID 2642;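 active means compounds whose thallium flux B-score, printed positive for inhibition, exceeds three library SD while starting fluorescence stays within three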;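 further: channel opened by potassium depolarization with thallium stimulus after 20 min compound exposure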
KCNK3 inh – human KCNK3 channel inhibition, primary screen. O14649. CHO-KCNK3 thallium flux, FluxOR fluorescence; active compounds read low. B-score at 10 µM. 340,000 compounds, 0.84% hits;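 active means B-score under library mean minus 4 SD, starting fluorescence ratio at most library mean plus 5 SD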;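 further: more negative B-score means stronger inhibition of thallium flux through KCNK3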
Target sequence (O14649 whole entry, looked up): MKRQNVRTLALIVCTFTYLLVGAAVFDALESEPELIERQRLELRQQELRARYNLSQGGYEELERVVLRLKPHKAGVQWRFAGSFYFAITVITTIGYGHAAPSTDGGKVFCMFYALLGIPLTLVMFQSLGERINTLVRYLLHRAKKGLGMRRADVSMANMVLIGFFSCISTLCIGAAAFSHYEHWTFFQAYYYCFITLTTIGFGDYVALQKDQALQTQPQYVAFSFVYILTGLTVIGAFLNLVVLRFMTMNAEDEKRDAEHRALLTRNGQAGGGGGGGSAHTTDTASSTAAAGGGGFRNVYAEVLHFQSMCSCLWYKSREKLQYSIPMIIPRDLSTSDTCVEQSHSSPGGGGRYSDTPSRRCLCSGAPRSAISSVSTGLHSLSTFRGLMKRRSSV
The depositor's hits bear a star; i = inactive; . = not tested or not shown.

SMILES | KCNQ1 pot | Kir21 block | hERG protect | KCNK9 block | KCNQ1 inh | KCNK3 inh
O=C(NC(=S)Nc1ccccc1)c1cccs1 | 11* | -0.02 | 10.0* | i | i | i
COC(C[C@@H]1O[C@@H]1[C@@H](O)COCc1ccccc1)OC | i | 0.48 | -10.3 | i | i | i
Brc1ccc(OCCOCCOc2cccc3cccnc23)cc1 | i | -2.19 | -10.5 | i | i | i
CCC(=O)Nc1cccc(NC(=O)c2ccc(C)c([N+](=O)[O-])c2)c1 | i | -1.25 | -21.8 | i | i | i
NC1=NC(c2ccc(F)cc2)n2c(nc3ccccc32)N1 (centres undefined) | i | -1.57 | -7.6 | i | i | i
COc1ccccc1C(=O)Nc1cc(Cl)ccc1O | i | 0.24 | -5.5 | i | i | i
Cc1cc(Nc2ccccc2)nc(NCc2ccccc2)n1 | i | -10.7* | -22.1 | i | i | i
N#Cc1c(NC(=O)C2CC=CCC2C(=O)O)sc2c1CCCCCC2 (centres undefined) | i | 0.21 | -5.5 | i | i | i
CCN1CC=C2C(C1)C(c1ccc(Cl)s1)C(C#N)=C(N)C2(C#N)C#N (centres undefined) | i | -9.75 | -19.7 | i | 11* | i
COc1ccc(C(=O)C[n+]2ccc3c(c2)nnn3-c2ccccc2)cc1 | i | 1.25 | -2.1 | i | i | i
C=CCOc1ccc(CN(C)CC(O)COc2cccc3ccccc23)cc1 (centres undefined) | i | -4.64* | -17.8 | i | i | i
CCOC(=O)/C(=C/C=C/c1ccccc1)NC(=O)c1ccccc1 | i | -0.64 | -13.4 | -7.39* | i | i
O=[N+]([O-])c1ccc2nc(/C=C/c3ccc(Cl)cc3)[nH]c2c1 | i | 0.67 | -13.8 | i | 11* | i
CC(OC(=O)Cc1c[nH]c2ccccc12)C(=O)Nc1ccccc1[N+](=O)[O-] (centres undefined) | i | -6.45* | -20.3 | i | i | i
CCCNC(=O)c1cc(S(=O)(=O)N2CCCCC2)c[nH]1 | i | -0.03 | -14.0 | i | i | i
Nc1ccc(C(=O)N/N=C/c2cccc(Oc3ccccc3)c2)cc1 | i | -10.9* | -12.9 | i | i | i
Cc1nn(-c2ccccc2)c2nc(C(Cl)(Cl)Cl)[nH]c(=O)c12 | 12* | 2.44 | -14.3 | i | i | i
Cc1ccc(S(=O)(=O)Nc2c(C)[nH]c(=O)[nH]c2=O)cc1C | i | -0.29 | 5.0* | i | i | i
CCn1c(=O)c([N+](=O)[O-])c(NCCN(C)C)c2ccccc21 | i | 1.22 | -9.5 | i | i | i
Cc1nn(-c2ccccc2)c(=S)c2ccccc12 | i | 1.24 | -0.2 | i | i | i
COc1ccc(CCNC(=O)c2cc(S(=O)(=O)N3CCCCCC3)ccc2OC)cc1OC | . | . | . | . | . | i
O=C(NC1CCCc2ccccc21)c1cccc(F)c1 (centres undefined) | . | . | . | . | . | i
CCOC(=O)C1=C(C)NC(C)=C(C(=O)OC)C1c1cccc([N+](=O)[O-])c1 (centres undefined) | i | 1.21 | -7.6 | i | i | i
CCOc1ccccc1NC1=C(Cl)C(=O)N(c2ccccc2)C1=O | 13* | 1.94 | -11.2 | i | i | i
O=C(NCc1cccnc1)C(=O)NCC1OCCCN1S(=O)(=O)c1ccccc1 (centres undefined) | i | 0.24 | -3.4 | i | i | i
SMILES | KCNQ1 pot | Kir21 block | hERG protect | KCNK9 block | KCNQ1 inh | KCNK3 inh
Cc1c(Cc2ccccc2)sc(/N=C/c2ccc3ccccc3c2)c1C(N)=O | . | . | . | . | . | i
COc1ccc(C(=O)Nn2cnc3scc(-c4cccs4)c3c2=O)c(O)c1 | i | -1.16 | -13.5 | i | i | -10.9*
COc1cccc(/C=C2\C(=O)N(c3cccc(C)c3)C(=O)c3ccccc32)c1 | i | -9.21* | -10.0 | i | i | i
CN(C)c1ccc(/C=C/c2ccc3c4ccccc4ccc3[n+]2-c2ccccc2)cc1 | . | . | . | . | . | -15.5*
COCCN(C(=O)c1ccc(N2CCCC2=O)cc1)c1c(N)n(Cc2ccccc2)c(=O)[nH]c1=O | . | . | . | . | . | i
COc1ccc(C2c3ccc4ccccc4c3Oc3ncn(CCCO)c(=N)c32)cc1OC (centres undefined) | 9* | -1.38 | -12.0 | i | i | i
Cc1ccc(NC(=O)CN2CCN(S(=O)(=O)c3cccs3)CC2)cc1S(=O)(=O)N(C)C | i | 0.53 | -7.8 | i | i | i
COc1ccc(CNCc2cccc(OC)c2OC)cc1Br | i | -5.02* | -19.3 | i | i | i
COc1ccc(NC(=O)c2ccc(-c3nn(C)c(=O)c4ccccc34)cc2)cc1 | i | -2.09 | -6.1 | i | i | i
N#C/C(=C\c1cccs1)C(=O)c1ccccc1Cl | i | -6.99* | -3.9 | i | i | i
C#CCOCCOCCOCCNc1nc(N2CCN(C(=O)CCCCCCCCCCNC(=O)Cn3cc(CCCCCN)nn3)CC2)nc(N2CCN(C(=O)CCCCCCCCCCNC(=O)[C@H]([C@@H](C)CC)n3cc(CCCCCN)nn3)CC2)n1 | . | . | . | . | . | i
Cc1ccc(NC(=O)CSCC(=O)Nc2cc(Cl)ccc2N2CCOCC2)cc1 | i | -1.68 | -15.2 | i | 6* | i
COc1ccc(NC(=O)Cn2nc(C)c([N+](=O)[O-])c2C)cn1 | i | 1.11 | -7.2 | i | i | i
Cc1nonc1OCCNCc1c(C(=O)N(C)C)nc2ccc(Cl)cn12 | i | -1.6 | -12.5 | i | i | i
O=c1[nH]c(/C(=N\O)c2ccccc2)no1 | i | -3.73 | -9.5 | -7.17* | i | i
O=C(C1=C(O)C(=O)N(c2ncccn2)C1c1cccc(Cl)c1)c1ccco1 (centres undefined) | i | 1.09 | -10.7 | i | i | i
CC1=CCC2C(=O)N(c3ccc(OC(=O)c4ccco4)cc3)C(=O)C2C1 (centres undefined) | i | -7.86* | -11.9 | i | i | i
Cc1nn(CC(=O)Nc2sc3c(c2C#N)CCC(C(C)(C)C)C3)c(C)c1[N+](=O)[O-] (centres undefined) | i | 1.19 | -11.7 | i | 8* | i
Cn1c(=O)c2c(nc(SCC(=O)c3ccccc3F)n2C)n(C)c1=O | i | -0.77 | -1.4 | i | i | .
N#CC1=C(SCc2ccccc2)NC(=O)CC1c1ccc(O)cc1 (centres undefined) | i | -4.4* | -10.5 | i | i | i
